A short description of series [1]: Cytotoxicity against human HL60 cells after 72 hrs by MTT assay. Format: functional, cell-based. Particulars: HL-60, 72 h. Put shortly:
(§1)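 Cells grown in DMEM with 10% fetal bovine serum, 2 mM glutamine, 100 U/mL penicillin and streptomycin at 37 °C under 5% CO₂. Compounds were dissolved in DMSO, diluted with water and incubated with cells for 72 h. Viability was read by MTT reduction to formazan. IC₅₀ with 95% confidence interval, triplicate experiments.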
In general terms: Tetrazolium dyes change colour on reduction, which living cells bring about.

For a further series, the system named is MDA-MB-435. Briefly: Cytotoxicity against human MDA-MB-435 cells after 72 hrs by MTT assay. Particulars: MDA-MB-435, 72 h. Format: functional, cell-based. The procedure, abridged: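 Cells grown in DMEM with 10% fetal bovine serum, 2 mM glutamine, 100 U/mL penicillin and streptomycin at 37 °C under 5% CO₂. Compounds were dissolved in DMSO, diluted with water and incubated with cells for 72 h. […] Viability was read by MTT reduction to formazan. IC₅₀ with 95% confidence interval, triplicate experiments.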

The nature of series [2]: Cytotoxicity against human HCT8 cells after 72 hrs by MTT assay. Format: functional, cell-based. Particulars: HCT-8, 72 h. The procedure, abridged: as §1
Series [3] in a line: Hemolytic toxicity in mouse erythrocytes assessed as induction of cell membrane disruption incubated for 30 mins by hemoglobin release based spectrophotometry. Further details: species or system Erythrocyte. The procedure, abridged:
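Erythrocytes were exposed to compounds (DMSO stock, water-diluted) for 30 min at room temperature, then centrifuged. Hemoglobin released into the supernatant was read at 540 nm. DMSO served as negative control and 1% Triton X-100 as positive control.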

The subject of a further series is MRC5. Briefly: Cytotoxicity against human MRC5 cells after 72 hrs by MTT assay. It counts as cell-based. Particulars: mrc5, 72 h.

pIC50: −log10 of the molar value. Bounds are passed on as bounds.

In general, pIC50 refers to the negative decadic logarithm of the IC50, by convention in mol/L. A word on the EC50: it is the concentration at which the effect is half-maximal. In the case of `COc1cc(/C=N/Nc2nc3ccccc3s2)ccc1O`, the pIC50 (in series [1]; in the series with MDA-MB-435; in series [2]) was under 4.78 throughout. In series [3], the EC50 at 30 min is over 200 µg/mL.

Turning to `C(=N\Nc1nc2ccccc2s1)/c1ccc2c(c1)OCO2`, the values for the pIC50 (in series [1]; with MDA-MB-435; in series [2]) were 5.26, under 4.77 and under 4.77, respectively. Also, the EC50 at 30 min in series [3] is over 200 µg/mL. In the series with MRC5, the Activity result is “Non-toxic”.

Consider `Oc1ccc(/C=N/Nc2nc3ccccc3s2)cc1O`, for which the pIC50 in series [1] is 4.87; in the series with MDA-MB-435 it was under 4.76; in series [2], under 4.76. Further, the EC50 at 30 min in series [3] is over 200 µg/mL. In addition, the Activity result in the series with MRC5 is “Non-toxic”.

Regarding `O=[N+]([O-])c1ccc(O)c(/C=N/Nc2nc3ccccc3s2)c1`, the results for the pIC50 (in series [1]; with MDA-MB-435; in series [2]) were 5.78, 4.85 and 4.87, respectively. Further, the EC50 at 30 min in series [3] is over 200 µg/mL. Besides, in the series with MRC5, the Activity entry was “Non-toxic”.

Consider `Clc1ccc(/C=N/Nc2nc3ccccc3s2)cc1`, for which the negative-log IC50 (pIC50) (in series [1]; in the series with MDA-MB-435; in series [2]) was under 4.76 in each case. The EC50 at 30 min in series [3] is over 200 µg/mL.

Turning to `CN(C)c1ccc(/C=N/Nc2nc3ccccc3s2)cc1`, the negative logarithm of the IC50 (pIC50) (in series [1]; in the series on MDA-MB-435; in series [2]) was under 4.77 each time. Moreover, the half-maximal effective concentration (EC50) at 30 min in series [3] is over 200 µg/mL.

As to `O=C(O)c1ccccc1/C=N/Nc1nc2ccccc2s1`, the pIC50 (in series [1]; with MDA-MB-435; in series [2]) was under 4.77 in each case. The EC50 at 30 min in series [3] was over 200 µg/mL.

Turning to `Clc1ccc(/C=N/Nc2nc3ccccc3s2)c(Cl)c1`, the pIC50 (in series [1]; in the series on MDA-MB-435; in series [2]) was under 4.81 in each case. The EC50 at 30 min in series [3] is over 200 µg/mL.

In the case of `Fc1ccc(/C=N/Nc2nc3ccccc3s2)c(F)c1`, the pIC50 (in series [1]; in the series with MDA-MB-435; in series [2]) was under 4.76 in each case. Also, in series [3], the EC50 at 30 min was over 200 µg/mL.

As for `Cc1ccc(/C=N/Nc2nc3ccccc3s2)c(C)c1`, the pIC50 (in series [1]; in the series on MDA-MB-435; in series [2]) was under 4.75 in each case. For the same compound, in series [3], the EC50 at 30 min is over 200 µg/mL.

On to `COc1ccc(/C=N/Nc2nc3ccccc3s2)c(OC)c1`, for which the pIC50 (in series [1]; with MDA-MB-435; in series [2]) was under 4.80 throughout. In addition, the EC50 at 30 min in series [3] was over 200 µg/mL.

Regarding `Brc1ccc(/C=N/Nc2nc3ccccc3s2)cc1`, the pIC50 (in series [1]; with MDA-MB-435; in series [2]) was under 4.82 each time. Also, in series [3], the EC50 at 30 min was over 200 µg/mL.

As to `C(=N\Nc1nc2ccccc2s1)/c1ccc(-c2ccccn2)cc1`, the pIC50 in series [1] is 4.94; with MDA-MB-435, under 4.82; in series [2] it was under 4.82. For the same compound, the EC50 at 30 min in series [3] is over 200 µg/mL. In addition, the Activity entry in the series with MRC5 was “Non-toxic”.

Turning to `Oc1cccc(/C=N/Nc2nc3ccccc3s2)c1O`, the pIC50 is 6.46 in series [1], under 4.76 in the series with MDA-MB-435 and 5.89 in series [2]. Moreover, the EC50 at 30 min in series [3] is over 200 µg/mL. For the same compound, in the series on MRC5, the Activity result is on record as “Non-toxic”.

Consider `Oc1ccc(O)c(/C=N/Nc2nc3ccccc3s2)c1`, for which the pIC50 is 6.23 in series [1], 5.20 with MDA-MB-435 and 4.95 in series [2]. Also, the EC50 at 30 min in series [3] was over 200 µg/mL. In addition, the Activity result in the series on MRC5 is given as “Non-toxic”.

Take `Oc1ccc(/C=N/Nc2nc3ccccc3s2)c(O)c1`: the pIC50 was 5.72 in series [1], 4.84 in the series on MDA-MB-435 and 5.46 in series [2]. Further, the EC50 at 30 min in series [3] was over 200 µg/mL. In addition, the Activity entry in the series with MRC5 was “Non-toxic”.

In the case of `Oc1ccc(/C=N/Nc2nc3ccccc3s2)cc1`, the pIC50 is 5.34 in series [1], under 4.73 in the series on MDA-MB-435 and under 4.73 in series [2]. The EC50 at 30 min in series [3] was over 200 µg/mL. The Activity entry with MRC5 is given as “Non-toxic”.

Consider `COc1cccc2c1C(=O)c1c(O)c3c(c(O)c1C2=O)C[C@@](O)(C(=O)CO)C[C@@H]3O[C@H]1C[C@H](N)[C@H](O)[C@H](C)O1` [DOXORUBICIN], for which, in series [3], the EC50 at 30 min is over 200 µg/mL.

Values taken from ChEMBL document CHEMBL3351671, “Synthesis and anticancer activity of (E)-2-benzothiazole hydrazones” (Eur J Med Chem, 2014).
